What was measured:
Assay type in all cases: functional
Providencia rettgeri = assay: Antimicrobial activity against Proteus rettgeri by broth microdilution method
Method in brief: (§1)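 Clinical isolates were tested by CLSI broth microdilution in unsupplemented cation-adjusted Mueller-Hinton broth. The read-out was the MIC, reported as MIC90 (μg/ml) per species or phenotypic group. Ceftriaxone, levofloxacin and imipenem were run in parallel as comparators.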

Corynebacterium jeikeium = assay: Antimicrobial activity against Corynebacterium jeikeium by broth microdilution method; method in brief: as §1
Enterococcus faecalis [1] = assay: Antimicrobial activity against vancomycin-susceptible Enterococcus faecalis by broth microdilution method; method in brief: as §1
Enterococcus faecalis [2] = assay: Antimicrobial activity against Enterococcus faecalis by broth microdilution method; method in brief: as §1
Salmonella sp. = assay: Antimicrobial activity against Salmonella spp. by broth microdilution method; method in brief: as §1
Streptococcus pneumoniae [3] = assay: Antimicrobial activity against penicillin-susceptible Streptococcus pneumoniae by broth microdilution method
Method in brief: (§2)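 Streptococcal isolates were tested by CLSI broth microdilution in cation-adjusted Mueller-Hinton broth supplemented with 3% lysed horse blood. The read-out was the MIC, with MIC90 (μg/ml) reported per group. Ceftriaxone, levofloxacin and imipenem served as comparators.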

Streptococcus pneumoniae [4] = assay: Antimicrobial activity against penicillin-resistant Streptococcus pneumoniae by broth microdilution method
Method in brief: (§3)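 CLSI broth microdilution in cation-adjusted Mueller-Hinton broth with 3% lysed horse blood, against streptococcal clinical isolates of the stated phenotype. Ceftaroline was compared with ceftriaxone, levofloxacin and imipenem. Activity was expressed as MICs (MIC90 in μg/ml).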

Serratia marcescens = assay: Antimicrobial activity against Serratia marcescens by broth microdilution method; method in brief: as §1
Klebsiella pneumoniae [5] = assay: Antimicrobial activity against ESBL-negative Klebsiella pneumoniae by broth microdilution method; method in brief: as §1
Pseudomonas aeruginosa [6] = assay: Antimicrobial activity against multidrug resistant Pseudomonas aeruginosa by broth microdilution method
Method in brief: (§4)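 Isolates of the stated resistance phenotype were tested by CLSI broth microdilution in unsupplemented cation-adjusted Mueller-Hinton broth. Ceftaroline was compared with ceftriaxone, levofloxacin and imipenem. Activity was expressed as MICs (MIC90 in μg/ml).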

Shigella sp. = assay: Antimicrobial activity against Shigella spp. by broth microdilution method; method in brief: as §1
Streptococcus pyogenes [7] = assay: Antimicrobial activity against macrolide-resistant Streptococcus pyogenes by broth microdilution method; method in brief: as §3
Enterococcus faecium [8] = assay: Antimicrobial activity against Enterococcus faecium by broth microdilution method; method in brief: as §1
Staphylococcus [9] = assay: Antimicrobial activity against methicillin-susceptible coagulase-negative Staphylococcus by broth microdilution method; method in brief: as §1
Staphylococcus aureus [10] = assay: Antimicrobial activity against methicillin-susceptible Staphylococcus aureus by broth microdilution method; method in brief: as §1
Staphylococcus [11] = assay: Antimicrobial activity against methicillin-resistant coagulase-negative Staphylococcus by broth microdilution method; method in brief: as §4
Proteus vulgaris = assay: Antimicrobial activity against Proteus vulgaris by broth microdilution method; method in brief: as §1
Klebsiella pneumoniae [12] = assay: Antimicrobial activity against ESBL-positive Klebsiella pneumoniae by broth microdilution method; method in brief: as §1
Haemophilus influenzae [13] = assay: Antimicrobial activity against beta-lactamase-positive Haemophilus influenzae by broth microdilution method
Method in brief: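 H. influenzae isolates were tested by CLSI broth microdilution using Haemophilus test medium. The MIC was read and MIC90 (μg/ml) reported for the group. Ceftriaxone, levofloxacin and imipenem served as comparators.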

Burkholderia cepacia = assay: Antimicrobial activity against Burkholderia cepacia by broth microdilution method; method in brief: as §1
Morganella morganii = assay: Antimicrobial activity against Morganella morganii by broth microdilution method; method in brief: as §1
Haemophilus influenzae [14] = assay: Antimicrobial activity against beta-lactamase-negative ampicillin resistant Haemophilus influenzae by broth microdilution method
Method in brief: (§5)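 CLSI broth microdilution in Haemophilus test medium (cation-adjusted Mueller-Hinton base) against clinical H. influenzae isolates of the stated phenotype. Ceftaroline was compared with ceftriaxone, levofloxacin and imipenem. Activity was expressed as MICs (MIC90 in μg/ml).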

Streptococcus pneumoniae [15] = assay: Antimicrobial activity against levofloxacin-resistant Streptococcus pneumoniae by broth microdilution method; method in brief: as §3
Streptococcus pneumoniae [16] = assay: Antimicrobial activity against penicillin-intermediate Streptococcus pneumoniae by broth microdilution method; method in brief: as §3
Klebsiella aerogenes = assay: Antimicrobial activity against ESBL-negative Enterobacter aerogenes by broth microdilution method; method in brief: as §1
[17] = tested on: Stenotrophomonas maltophilia; assay: Antimicrobial activity against Stenotrophomonas maltophilia by broth microdilution method; method in brief: as §1
Enterococcus faecium [18] = assay: Antimicrobial activity against vancomycin-susceptible Enterococcus faecium by broth microdilution method; method in brief: as §1
Staphylococcus aureus [19] = assay: Antimicrobial activity against vancomycin-resistant Staphylococcus aureus by broth microdilution method; method in brief: as §4
Enterobacter cloacae = assay: Antimicrobial activity against ESBL-negative Enterobacter cloacae by broth microdilution method; method in brief: as §1
Escherichia coli [20] = assay: Antimicrobial activity against ESBL-negative Escherichia coli by broth microdilution method; method in brief: as §1
Providencia stuartii = assay: Antimicrobial activity against Proteus stuartii by broth microdilution method; method in brief: as §1
Proteus mirabilis = assay: Antimicrobial activity against Proteus mirabilis by broth microdilution method; method in brief: as §1
Streptococcus pyogenes [21] = assay: Antimicrobial activity against macrolide-susceptible Streptococcus pyogenes by broth microdilution method; method in brief: as §3
Staphylococcus aureus [22] = assay: Antimicrobial activity against vancomycin-intermediate Staphylococcus aureus by broth microdilution method; method in brief: as §1
Streptococcus agalactiae = assay: Antimicrobial activity against Streptococcus agalactiae by broth microdilution method; method in brief: as §2
Streptococcus viridans = assay: Antimicrobial activity against Streptococcus viridans group clinical isolate by broth microdilution method; method in brief: as §2
Escherichia coli [23] = assay: Antimicrobial activity against ESBL-positive Escherichia coli by broth microdilution method; method in brief: as §1
Pseudomonas aeruginosa [24] = assay: Antimicrobial activity against Pseudomonas aeruginosa by broth microdilution method; method in brief: as §1
Moraxella catarrhalis = assay: Antimicrobial activity against Moraxella catarrhalis by broth microdilution method; method in brief: as §1
Haemophilus influenzae [25] = assay: Antimicrobial activity against beta-lactamase-negative Haemophilus influenzae by broth microdilution method; method in brief: as §5
Staphylococcus aureus [26] = assay: Antimicrobial activity against methicillin-resistant Staphylococcus aureus by broth microdilution method; method in brief: as §4
Listeria monocytogenes = assay: Antimicrobial activity against Listeria monocytogenes by broth microdilution method; method in brief: as §1

CO/N=C(\C(=O)N[C@@H]1C(=O)N2C(C(=O)O)=C(CSc3nc(=O)c(O)nn3C)CS[C@H]12)c1csc(N)n1 [CEFTRIAXONE]
4 µg/mL: MIC50 (Staphylococcus aureus [10]) | MIC90 (Staphylococcus aureus [10])
0.015 µg/mL: MIC (Streptococcus pyogenes [7]) | MIC50 (Streptococcus pyogenes [7]) | MIC (Haemophilus influenzae [13]) | MIC50 (Haemophilus influenzae [13]) | MIC90 (Haemophilus influenzae [13]) | MIC (Proteus mirabilis) | MIC50 (Proteus mirabilis) | MIC90 (Proteus mirabilis) | MIC (Streptococcus pyogenes [21]) | MIC50 (Streptococcus pyogenes [21]) | MIC (Haemophilus influenzae [25]) | MIC50 (Haemophilus influenzae [25]) | MIC90 (Haemophilus influenzae [25])
0.03 µg/mL: MIC50 (Streptococcus pneumoniae [3]) | MIC (Shigella sp.) | MIC50 (Shigella sp.) | MIC90 (Streptococcus pyogenes [7]) | MIC90 (Streptococcus pyogenes [21])
32 µg/mL: MIC50 (Klebsiella pneumoniae [12]) | MIC90 (Morganella morganii) | MIC50 (Staphylococcus aureus [26])
0.06 µg/mL: MIC50 (Providencia rettgeri) | MIC50 (Salmonella sp.) | MIC90 (Streptococcus pneumoniae [3]) | MIC50 (Klebsiella pneumoniae [5]) | MIC90 (Shigella sp.) | MIC50 (Escherichia coli [20]) | MIC50 (Providencia stuartii) | MIC (Streptococcus agalactiae) | MIC50 (Streptococcus agalactiae)
> 32 µg/mL: MIC50 (Corynebacterium jeikeium) | MIC90 (Corynebacterium jeikeium) | MIC (Enterococcus faecalis [1]) | MIC50 (Enterococcus faecalis [1]) | MIC90 (Enterococcus faecalis [1]) | MIC50 (Enterococcus faecalis [2]) | MIC90 (Enterococcus faecalis [2]) | MIC90 (Salmonella sp.) | MIC (Enterococcus faecium [8]) | MIC50 (Enterococcus faecium [8]) | MIC90 (Enterococcus faecium [8]) | MIC90 (Staphylococcus [11]) | MIC90 (Proteus vulgaris) | MIC90 (Klebsiella pneumoniae [12]) | MIC50 (Burkholderia cepacia) | MIC90 (Burkholderia cepacia) | MIC90 (Klebsiella aerogenes) | MIC50 [17] | MIC90 [17] | MIC50 (Enterococcus faecium [18]) | MIC90 (Enterococcus faecium [18]) | MIC (Staphylococcus aureus [19]) | MIC50 (Staphylococcus aureus [22]) | MIC90 (Staphylococcus aureus [22]) | MIC50 (Escherichia coli [23]) | MIC90 (Escherichia coli [23]) | MIC50 (Pseudomonas aeruginosa [24]) | MIC90 (Pseudomonas aeruginosa [24]) | MIC50 (Listeria monocytogenes) | MIC90 (Listeria monocytogenes)
0.25 µg/mL: MIC90 (Providencia rettgeri) | MIC50 (Serratia marcescens) | MIC50 (Streptococcus pneumoniae [15]) | MIC50 (Streptococcus pneumoniae [16]) | MIC50 (Enterobacter cloacae) | MIC90 (Escherichia coli [20]) | MIC90 (Providencia stuartii)
0.5 µg/mL: MIC50 (Morganella morganii) | MIC90 (Streptococcus pneumoniae [16]) | MIC90 (Enterobacter cloacae) | MIC50 (Moraxella catarrhalis)
8 µg/mL: MIC90 (Streptococcus pneumoniae [4]) | MIC90 (Staphylococcus [9])
16 µg/mL: MIC (Pseudomonas aeruginosa [6]) | MIC50 (Staphylococcus [11])
1 µg/mL: MIC50 (Proteus vulgaris) | MIC90 (Streptococcus viridans) | MIC90 (Moraxella catarrhalis)
2 µg/mL: MIC50 (Streptococcus pneumoniae [4]) | MIC90 (Serratia marcescens) | MIC50 (Staphylococcus [9]) | MIC90 (Streptococcus pneumoniae [15])
0.12 µg/mL: MIC90 (Klebsiella pneumoniae [5]) | MIC50 (Haemophilus influenzae [14]) | MIC90 (Haemophilus influenzae [14]) | MIC50 (Klebsiella aerogenes) | MIC90 (Streptococcus agalactiae) | MIC50 (Streptococcus viridans)

Source: ChEMBL document CHEMBL1629657, “In vitro antimicrobial activity of a new cephalosporin, ceftaroline, and determination of quality control ranges for MIC testing” (2009)
